From ChEMBL document CHEMBL4725371, “A Novel Redox Modulator Induces a GPX4-Mediated Cell Death That Is Dependent on Iron and Reactive Oxygen Species” (J Med Chem, 2020) come the findings set out here.

As a reminder, the IC50 is the concentration at which inhibition is half-maximal. Read a low IC50 as higher potency. The half-life is how long it takes for the measured level to halve.

Active and inactive are the calls of the source. The calls are words filed in the database; no cut-off is given here.

The subject of data set [1] is MIA PaCa-2. Nature of the data set: Down regulation of LRPPRC gene expression in human MIA PaCa-2 cells at 3 times IC50 measured after 4 hrs by Trizol reagent based Bru labelling based gene sequence analysis. Type of data set: functional, cell-based. The method, boiled down: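 Bru-seq: 2 × 10⁶ cells were seeded in duplicate and treated at 3 × IC50 for 4 h. Bromouridine (2 mM final) was added for the last 30 min at 37 °C. Total RNA was extracted in TRIzol. BrU-labelled RNA was captured with anti-BrdU magnetic beads, made into cDNA libraries and deep-sequenced.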

Data set [2] has as its system MIA PaCa-2. Kind of data set: Induction of reactive oxygen species in human MIA PaCa-2 cells at 10 uM measured after 1 hr by CM-H2DCFDA dye based fluorescence assay. Type of data set: functional, cell-based. In outline:
(§1)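 1.8 × 10⁴ cells per well were attached overnight, then loaded with 10 μM CM-H2DCFDA in HBSS for 40 min at 37 °C and washed. Compounds were added in HBSS. Fluorescence was read at Ex 483 / Em 530 nm. TBHP was the positive control. NAC at 3 mM was used where stated.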

Data set [3] deals with PANC-1. Nature of the data set: Induction of DNA damage in human PANC-1 cells assessed as increase in H2AX phosphorylation at 1.2 to 1.8 uM measured after 4 hrs by Western blot analysis. Format: functional, cell-based. As to conditions: dose microM 1.2-1.8, time 4.0 hrs. The method, boiled down: (§2)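 Cells were treated 4 h at the stated concentrations and lysed in RIPA with protease and phosphatase inhibitors. 25 μg protein was resolved on 10% SDS gels, transferred to PVDF and probed for STAT3, pSTAT3, pH2AX and GAPDH. Detection used fluorescent secondary antibodies, with normalisation to loading control.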
(In general: A western blot detects proteins with antibodies after separation by electrophoresis.)

Data set [4] deals with PANC-1. Kind of data set: Synergistic inhibition of colony formation in human PANC-1 cells at 0.125 to 0.5 uM measured after 24 hrs in presence of napabucasin by crystal violet staining based assay. Format: functional, cell-based. Particulars: dose microM 0.125-0.5, time 24.0 hrs. The method, boiled down: (§3)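 Colony formation in 96-well plates seeded at 300 (MIA PaCa-2) or 600 (PANC-1) cells/well. Napabucasin, As2O3 or olaparib added 1 h before test compound; drugs on cells 24 h. Plates kept until controls were 80–90% confluent (7–9 days), then stained with 0.05% crystal violet and quantified. Synergy scored by HSA and Bliss models.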

The nature of data set [5]: Half life in mouse plasma at 500 uM by LC-MS/MS analysis. Type of data set: ADME, cell-free. As to conditions: 500 µM. In outline:
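Compound (500 μM DMSO stock) was added at 1 μL per 500 μL pooled plasma. Samples were taken at 0, 0.17, 0.5, 1, 2 and 4 h and centrifuged at 3500 g for 10 min. Supernatant was run by LC-MS/MS. t1/2 came from the slope of ln(compound/internal standard peak area) against time.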

Data set [6] has as its system MIA PaCa-2. Kind of data set: Effect on glutathione level in human MIA PaCa-2 cells at 1.5 to 6 uM measured after 2 to 4 hrs by GSH/GSSG-glo assay. Format: functional, cell-based. As to conditions: dose microM 1.5-6, time hrs 2-4. The method, boiled down: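 GSH/GSSG-Glo luminescent assay: 15,000–20,000 MIA PaCa-2 cells per well, attached overnight, treated 2 h and 4 h. Cells were lysed with total or oxidized glutathione reagent, then luciferin generation (30 min, room temperature) and detection reagents added. Luminescence was read after 15 min. Ratio was computed from net RLU as (total − GSSG)/(GSSG/2).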

In data set [7] the test system is MIA PaCa-2. Kind of data set: Down regulation of LRPPRC expression in human MIA PaCa-2 cells at 3 times IC50 measured after 4 hrs in presence of NQO1 inhibitor dicoumarol by proteomics analysis. Format: functional, cell-based.
For data set [8], the system named is MIA PaCa-2. Kind of data set: Cytotoxicity against human MIA PaCa-2 cells transfected with GPX4 siRNA measured after 72 hrs by MTT assay. Format: functional, cell-based. (In general: Formazan colour is commonly taken as a measure of viable cells.)
In data set [9] the test system is MIA PaCa-2. Kind of data set: Down regulation of LRPPRC expression in human MIA PaCa-2 cells at 3 times IC50 measured after 4 hrs by proteomics analysis. Type of data set: functional, cell-based.
Data set [10] has as its system MIA PaCa-2. Nature of the data set: Induction of DNA damage in human MIA PaCa-2 cells assessed as increase in H2AX phosphorylation at 1 to 1.5 uM measured after 4 hrs by Western blot analysis. Format: functional, cell-based. Particulars: dose microM 1-1.5, time 4.0 hrs. In outline: as §2
For data set [11], the system named is MIA PaCa-2. Kind of data set: Cytotoxicity against human MIA PaCa-2 cells measured after 72 hrs by MTT assay. Format: functional, cell-based. As to conditions: MIA PaCa-2, 72 h. The method, boiled down:
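Cells were kept in RPMI 1640 with 10% FBS at 37 °C, 5% CO₂, under 35 passages. Cells were seeded, attached overnight and treated with compound or DMSO for 72 h. MTT was added at 0.3 mg/mL for 3 h, then dissolved in DMSO and read as absorbance at 570 nm. IC50 was fitted from the curve. Values are mean ± sd of three independent experiments.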

Data set [12] can be described thus: Plasma concentration in CD-1 mouse at 20 mg/kg, po measured after 7 hrs by LC-MS/MS analysis. Format: ADME, organism-based. The method, boiled down:
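CD-1 mice dosed IP at 10 mg/kg or PO at 20 mg/kg, n=2 per route. Blood taken with heparinized pipettes at 0.5, 2, 4 and 7 h and spun at 15,000 rpm for 10 min. Plasma stored at −80 °C, then measured by LC-MS/MS.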

Data set [13] relates to MIA PaCa-2. Nature of the data set: Induction of reactive oxygen species in human MIA PaCa-2 cells at 5 to 10 uM measured up to 4 hrs by CM-H2DCFDA dye based fluorescence assay. Format: functional, cell-based. As to conditions: dose microM 5-10, time hrs <=4, TDE = time-dependent effect. The method, boiled down:
as §1

For data set [14], the system named is PANC-1. Kind of data set: Synergistic inhibition of colony formation in human PANC-1 cells at 0.25 to 0.5 uM measured after 24 hrs in presence of olaparib by crystal violet staining based assay. Format: functional, cell-based. Particulars: dose microM 0.25-0.5, time 24.0 hrs. The method, boiled down: as §3
A short description of data set [15]: Half life in mouse liver microsomes at 10 uM in presence of NADPH by LC-MS/MS analysis. Type of data set: ADME, Microsome. As to conditions: liver microsomes. The method, boiled down: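 Compound (10 μM working solution in 0.1 M phosphate buffer with 3.3 mM MgCl₂) was incubated with mouse liver microsomes and NADPH. Verapamil served as reference. Samples were taken at 0, 5, 10, 15, 30, 45 and 60 min and centrifuged at 3500 g. Supernatant was run by LC-MS/MS. t1/2 came from the slope of ln(peak area ratio) against time.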

The test system of the next data set is BXPC-3. Kind of data set: Inhibition of colony formation in human BXPC-3 cells at 0.375 uM measured after 7 to 9 days in presence of GPX4 inhibitor RSL3 by crystal violet staining based assay. Type of data set: functional, cell-based. Particulars: time day 7-9. In outline:
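Cells seeded overnight in 96-well plates at 300 cells/well (MIA PaCa-2) or 600 cells/well (BxPC-3), in RPMI 1640 with 10% FBS. Inhibitor added 1 h before compound, then continuous exposure for 7–9 days until control wells were 80–90% confluent. Stained with 0.05% crystal violet for 30 min, imaged after overnight drying and quantified.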

The next data set concerns CT26. Nature of the data set: Antitumor activity against mouse CT26 cells implanted in Balb/c mouse assessed as tumor shrinkage at 20 mg/kg, ip. Type of data set: functional, organism-based. The method, boiled down: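 Female Balb/c mice aged 5–6 weeks, implanted subcutaneously in right flank with 1 × 10⁶ CT-26 cells in DPBS. Dosing began 7 days later with randomisation (n = 5/group, mean tumour 97–117 mm³). IV dosing was 3 times weekly and IP dosing was given. Vehicle control given daily IP. Mice were euthanised four hours post-dose after 17 days of dosing.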

Consider `CN1CCN(c2ccc(NC3=CC(=O)c4ncncc4C3=O)cc2)CC1`, for which the result in the data set on MIA PaCa-2 [1], in the data set on MIA PaCa-2 [2], in the data set on PANC-1 [3], with MIA PaCa-2 [9], in the data set with MIA PaCa-2 [10] and with CT26 was Active. The inhibition entry in the data set with PANC-1 [4] and with PANC-1 [14] was “Active” in each case. In [5], this molecule came in with a t1/2 of 6 min. Also, the result with MIA PaCa-2 [6], in the data set with MIA PaCa-2 [7] and with MIA PaCa-2 [8] was inactive. Half-maximal inhibition with MIA PaCa-2 [11] (IC50) was put at 640 nM. The molecule also came in with a concentration at 7 h in data set [12] of 23.3 ng/mL. For the same molecule, in the data set with MIA PaCa-2 [13], the Activity result was “Tde”. Besides, the half-life at 10 µM in [15] is over 60 min. Also, the inhibition result with BXPC-3 was “inactive”.
